This note sets out measurements from ChEMBL document CHEMBL1150264, “Design and microwave-assisted synthesis of novel macrocyclic peptides active at melanocortin receptors: discovery of potent and selective hMC5R receptor antagonists” (J Med Chem, 2008).

The target of test [1] is T1, Melanocortin receptor 3 (Homo sapiens, UniProt P41968). As to the kind of experiment: Displacement of [125I]-[Nle4, D-Phe7]alpha-MSH from human melanocortin 3 receptor expressed in HEK293 cells at 10 uM. The class given is cell-based.
T1 sequence (P41968 whole entry): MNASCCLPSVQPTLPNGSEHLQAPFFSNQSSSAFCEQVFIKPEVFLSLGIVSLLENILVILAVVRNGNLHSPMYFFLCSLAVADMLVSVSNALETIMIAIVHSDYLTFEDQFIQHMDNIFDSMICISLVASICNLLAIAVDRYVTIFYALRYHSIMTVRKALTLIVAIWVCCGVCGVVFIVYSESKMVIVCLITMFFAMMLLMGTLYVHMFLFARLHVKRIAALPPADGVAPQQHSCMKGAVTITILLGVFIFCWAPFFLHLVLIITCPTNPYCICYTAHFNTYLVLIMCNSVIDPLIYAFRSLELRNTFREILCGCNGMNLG
The target of test [2] is T2, Melanocyte-stimulating hormone receptor (Homo sapiens, UniProt Q01726). Briefly: Agonist activity at human melanocortin 1 receptor expressed in HEK293 cells assessed as cAMP accumulation at 10 uM. It is filed as functional, cell-based. An outline of the steps: (§1)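 cAMP accumulation assay in stably transfected HEK293 cells: 0.5 mM IBMX preincubation, 3 min ligand exposure at 37 °C, [3H]cAMP/PKA binding read-out against a standard curve. The cAMP produced at 10 μM ligand is expressed as percent of that produced by 10 μM MT-II (% max effect).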
Target sequence in this assay (Q01726 whole entry, looked up): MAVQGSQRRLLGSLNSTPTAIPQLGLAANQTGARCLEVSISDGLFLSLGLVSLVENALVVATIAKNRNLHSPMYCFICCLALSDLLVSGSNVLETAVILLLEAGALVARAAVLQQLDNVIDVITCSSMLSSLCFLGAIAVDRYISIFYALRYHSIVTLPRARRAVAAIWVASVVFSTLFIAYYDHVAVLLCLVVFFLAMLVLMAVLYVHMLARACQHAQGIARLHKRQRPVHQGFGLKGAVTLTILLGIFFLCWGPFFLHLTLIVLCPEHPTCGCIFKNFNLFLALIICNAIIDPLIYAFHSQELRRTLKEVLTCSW

Test [3] deals with T3, Melanocortin receptor 4 (Homo sapiens, UniProt P32245). Briefly: Agonist activity at human melanocortin 4 receptor expressed in HEK293 cells assessed as cAMP accumulation at 10 uM. The class given is functional, cell-based. In outline: as §1
T3 sequence (P32245 whole entry): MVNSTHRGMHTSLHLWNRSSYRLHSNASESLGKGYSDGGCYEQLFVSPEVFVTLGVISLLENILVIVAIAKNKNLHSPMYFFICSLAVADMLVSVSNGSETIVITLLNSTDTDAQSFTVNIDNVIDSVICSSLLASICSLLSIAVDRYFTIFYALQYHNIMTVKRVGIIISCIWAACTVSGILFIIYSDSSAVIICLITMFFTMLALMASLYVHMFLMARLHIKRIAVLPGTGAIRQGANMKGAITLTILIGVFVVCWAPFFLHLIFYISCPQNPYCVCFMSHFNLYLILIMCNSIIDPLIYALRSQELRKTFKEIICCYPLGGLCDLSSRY
In test [4] the target is T4, Melanocortin receptor 5 (Homo sapiens, UniProt P33032). As to the kind of experiment: Agonist activity at human melanocortin 5 receptor expressed in HEK293 cells assessed as cAMP accumulation at 10 uM realtive to MT2. It is filed as functional, cell-based. An outline of the steps: as §1
T4 sequence (P33032 whole entry): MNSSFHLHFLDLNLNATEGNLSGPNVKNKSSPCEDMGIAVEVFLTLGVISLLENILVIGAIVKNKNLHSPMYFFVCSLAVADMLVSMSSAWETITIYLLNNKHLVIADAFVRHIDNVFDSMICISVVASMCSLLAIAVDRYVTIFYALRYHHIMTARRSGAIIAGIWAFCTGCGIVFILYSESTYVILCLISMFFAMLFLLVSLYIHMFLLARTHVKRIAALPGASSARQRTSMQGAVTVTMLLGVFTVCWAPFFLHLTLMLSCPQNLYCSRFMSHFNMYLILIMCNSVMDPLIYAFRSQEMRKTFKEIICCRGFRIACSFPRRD
For test [5], the target named is T1, Melanocortin receptor 3. As to the kind of experiment: Agonist activity at human melanocortin 3 receptor expressed in HEK293 cells assessed as cAMP accumulation at 10 uM. It is filed as functional, cell-based. In outline:
as §1

For test [6], the target named is T3, Melanocortin receptor 4. Briefly: Agonist activity at human melanocortin 4 receptor expressed in HEK293 cells assessed as cAMP accumulation at 10 uM realtive to MT2. It is filed as functional, cell-based. In outline:
as §1

Test [7] has as its target T4, Melanocortin receptor 5. As to the kind of experiment: Displacement of [125I]-[Nle4, D-Phe7]alpha-MSH from human melanocortin 5 receptor expressed in HEK293 cells at 10 uM. It is filed as cell-based.
The target of test [8] is T1, Melanocortin receptor 3. As to the kind of experiment: Agonist activity at human melanocortin 3 receptor expressed in HEK293 cells assessed as cAMP accumulation at 10 uM realtive to MT2. It is filed as functional, cell-based. In outline:
as §1

For test [9], the target named is T4, Melanocortin receptor 5. Briefly: Agonist activity at human melanocortin 5 receptor expressed in HEK293 cells assessed as cAMP accumulation at 10 uM. The class given is functional, cell-based. In outline: as §1
Test [10] deals with T2, Melanocyte-stimulating hormone receptor. Briefly: Displacement of [125I]-[Nle4, D-Phe7]alpha-MSH from human melanocortin 1 receptor expressed in HEK293 cells at 10 uM. It is filed as cell-based.
Target sequence in this assay (Q01726 whole entry, looked up): as the sequence (Q01726 whole entry, looked up) above
Test [11] concerns the target T3, Melanocortin receptor 4. As to the kind of experiment: Displacement of [125I]-[Nle4, D-Phe7]alpha-MSH from human melanocortin 4 receptor expressed in HEK293 cells at 10 uM. It is filed as cell-based.
Test [12] deals with T2, Melanocyte-stimulating hormone receptor. Briefly: Agonist activity at human melanocortin 1 receptor expressed in HEK293 cells assessed as cAMP accumulation at 10 uM realtive to MT2. The class given is functional, cell-based. In outline:
as §1
Target sequence in this assay (Q01726 whole entry, looked up): as above

For test [13] the target is unchanged. As to the kind of experiment: Displacement of [125I]-[Nle4, D-Phe7]alpha-MSH from human melanocortin 1 receptor expressed in HEK293 cells. The class given is cell-based. In outline:
(§2)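 Whole HEK293 cells stably expressing each hMCR, seeded 48 h before assay (50000 cells/well), washed in MEM with 25 mM bicarbonate. Cells incubated 40 min at 37 °C with unlabeled peptide plus [125I]-NDP-α-MSH (33.06 pM, 20000 cpm/well) in MEM, 25 mM HEPES pH 7.4, 0.2% BSA, 1 mM 1,10-phenanthroline, leupeptin, bacitracin. Cells washed, lysed with NaOH/Triton X-100, and gamma-counted. IC50 by nonlinear fit, two experiments in triplicate […].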
Target sequence in this assay (Q01726 whole entry): as the sequence (Q01726 whole entry, looked up) above

Test [14] addresses T4, Melanocortin receptor 5. As to the kind of experiment: Displacement of [125I]-[Nle4, D-Phe7]alpha-MSH from human melanocortin 5 receptor expressed in HEK293 cells. The class given is cell-based. In outline:
as §2

In test [15] the target is T2, Melanocyte-stimulating hormone receptor. Briefly: Agonist activity at human melanocortin 1 receptor expressed in HEK293 cells assessed as cAMP accumulation. The class given is functional, cell-based. An outline of the steps: (§3)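 Stably transfected HEK293 cells seeded 48 h before assay (50000 cells/well), rinsed, preincubated 1 min at 37 °C in Earle's balanced salt solution with 0.5 mM IBMX, then given peptide at varying concentrations for 3 min at 37 °C. Stopped with ice-cold Tris/EDTA and boiling 7 min. cAMP measured by [3H]cAMP competition for PKA against a standard curve. EC50 by nonlinear least-squares fit, mean of two experiments in triplicate.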
Target sequence in this assay (Q01726 whole entry): as the sequence (Q01726 whole entry, looked up) above

For test [16], the target named is T1, Melanocortin receptor 3. As to the kind of experiment: Agonist activity at human melanocortin 3 receptor expressed in HEK293 cells assessed as cAMP accumulation. It is filed as functional, cell-based. In outline: as §3
Test [17] deals with T1, Melanocortin receptor 3. As to the kind of experiment: Displacement of [125I]-[Nle4, D-Phe7]alpha-MSH from human melanocortin 3 receptor expressed in HEK293 cells. It is filed as cell-based. An outline of the steps:
as §2

The structures appear in SMILES notation. Activity calls are given as the source filed them. No cut-off for these calls is given here.

In the case of `N=C(N)NCCC[C@@H]1NC(=O)[C@@H](Cc2ccccc2)NC(=O)[C@H](Cc2cnc[nH]2)NC(=O)c2cc([N+](=O)[O-])ccc2SC[C@@H](C(N)=O)NC(=O)[C@@H](Cc2ccccc2)NC1=O`, the outcome (on Melanocortin receptor 3 [1]; in test [2]; at Melanocortin receptor 4 [3]; at Melanocortin receptor 3 [5]; at Melanocortin receptor 5 [7]; on Melanocortin receptor 5 [9]) was inactive. The result (in test [10]; at Melanocortin receptor 4 [11]) was inactive. Moreover, the Activity (at Melanocortin receptor 5 [4]; at Melanocortin receptor 4 [6]; at Melanocortin receptor 3 [8]; in test [12]) was 0% throughout.

As for `N=C(N)NCCC[C@@H]1NC(=O)[C@H](CCCNC(N)=O)NC(=O)[C@H](Cc2cnc[nH]2)NC(=O)c2cc([N+](=O)[O-])ccc2SC[C@@H](C(N)=O)NC(=O)[C@H](Cc2c[nH]c3ccccc23)NC1=O`, the result (at Melanocortin receptor 3 [1]; in test [2]; at Melanocortin receptor 4 [3]; on Melanocortin receptor 3 [5]; at Melanocortin receptor 5 [7]; at Melanocortin receptor 5 [9]) was inactive. Further, the outcome (in test [10]; at Melanocortin receptor 4 [11]) was inactive. The Activity (on Melanocortin receptor 5 [4]; at Melanocortin receptor 4 [6]; at Melanocortin receptor 3 [8]; in test [12]) was 0% in each case.

Consider `N=C(N)NCCC[C@@H]1NC(=O)[C@@H](Cc2ccccc2)NC(=O)C2(Cc3ccccc3C2)NC(=O)c2cc([N+](=O)[O-])ccc2SC[C@@H](C(N)=O)NC(=O)[C@H](Cc2c[nH]c3ccccc23)NC1=O`, for which the outcome at Melanocortin receptor 3 [1], at Melanocortin receptor 4 [3], at Melanocortin receptor 5 [9] and on Melanocortin receptor 4 [11] was inactive. The Activity on Melanocortin receptor 5 [4] turned out to be 0%; at Melanocortin receptor 4 [6], 0%; on Melanocortin receptor 3 [8] it was 40%; in test [12], 52%. The IC50 in [13] was > 1 µM; at Melanocortin receptor 5 [14], 0.56 µM. Also, the figures for the EC50 (in test [15]; on Melanocortin receptor 3 [16]) were > 1 µM and > 5 µM, respectively.

In the case of `N=C(N)NCCC[C@@H]1NC(=O)[C@@H](Cc2ccccc2)NC(=O)[C@H](Cc2cnc[nH]2)NC(=O)c2cc([N+](=O)[O-])ccc2SC[C@@H](C(N)=O)NC(=O)[C@@H](Cc2ccc3ccccc3c2)NC1=O`, the outcome (in [2]; at Melanocortin receptor 4 [3]; on Melanocortin receptor 5 [7]; at Melanocortin receptor 5 [9]; in test [10]; at Melanocortin receptor 4 [11]) was inactive. The Activity was determined as 0% on Melanocortin receptor 5 [4], 0% on Melanocortin receptor 4 [6], 75% at Melanocortin receptor 3 [8] and 0% in [12].

As to `NCCC[C@@H]1NC(=O)[C@@H](Cc2ccccc2)NC(=O)[C@H](Cc2cnc[nH]2)NC(=O)c2cc([N+](=O)[O-])ccc2SC[C@@H](C(N)=O)NC(=O)[C@H](Cc2c[nH]c3ccccc23)NC1=O`, the outcome (on Melanocortin receptor 3 [1]; in test [2]; on Melanocortin receptor 4 [3]; on Melanocortin receptor 3 [5]; on Melanocortin receptor 5 [7]; on Melanocortin receptor 5 [9]) was inactive. The outcome (in test [10]; on Melanocortin receptor 4 [11]) was inactive. For the same compound, the Activity (on Melanocortin receptor 5 [4]; at Melanocortin receptor 4 [6]; at Melanocortin receptor 3 [8]; in [12]) was 0% each time.

Turning to `N=C(N)NCCC[C@H]1NC(=O)[C@@H](Cc2ccccc2)NC(=O)[C@H](Cc2cnc[nH]2)NC(=O)c2cc([N+](=O)[O-])ccc2SC[C@@H](C(N)=O)NC(=O)[C@H](Cc2c[nH]c3ccccc23)NC1=O`, the outcome (in [2]; on Melanocortin receptor 4 [3]; at Melanocortin receptor 3 [5]; on Melanocortin receptor 5 [7]; on Melanocortin receptor 5 [9]; in test [10]) was inactive. The outcome on Melanocortin receptor 4 [11] was inactive. In addition, on Melanocortin receptor 3 [17], the IC50 is > 10 µM. Also, the Activity (at Melanocortin receptor 5 [4]; on Melanocortin receptor 4 [6]; on Melanocortin receptor 3 [8]; in [12]) was 0% each time.

`NC(=O)[C@@H]1CSc2ccc([N+](=O)[O-])cc2C(=O)N[C@@H](Cc2cnc[nH]2)C(=O)N[C@H](Cc2ccc3ccccc3c2)C(=O)N[C@@H](CCCN=C(N)N)C(=O)N[C@@H](Cc2c[nH]c3ccccc23)C(=O)N1`: the IC50 on Melanocortin receptor 3 [17] was determined as 0.19 µM; in test [13] it was 0.76 µM; at Melanocortin receptor 5 [14] it was 0.76 µM. Besides, the concentration for a half-maximal effect (EC50) in [15] was > 10 µM.

For the compound `NCCCC[C@@H]1NC(=O)[C@@H](Cc2ccccc2)NC(=O)[C@H](Cc2cnc[nH]2)NC(=O)c2cc([N+](=O)[O-])ccc2SC[C@@H](C(N)=O)NC(=O)[C@H](Cc2c[nH]c3ccccc23)NC1=O`, the outcome (in test [2]; at Melanocortin receptor 4 [3]; on Melanocortin receptor 3 [5]; at Melanocortin receptor 5 [7]; on Melanocortin receptor 5 [9]; in test [10]) was inactive. In addition, at Melanocortin receptor 4 [11], the outcome was inactive. Also, the IC50 at Melanocortin receptor 3 [17] was > 1 µM. In addition, the Activity (at Melanocortin receptor 5 [4]; on Melanocortin receptor 4 [6]; on Melanocortin receptor 3 [8]; in test [12]) was 0% in each case.

Regarding `N=C(N)NCCC[C@@H]1NC(=O)[C@@H](Cc2ccccc2)NC(=O)[C@H]2C[C@@H](O)CN2C(=O)c2cc([N+](=O)[O-])ccc2SC[C@@H](C(N)=O)NC(=O)[C@H](Cc2c[nH]c3ccccc23)NC1=O`, the outcome (at Melanocortin receptor 3 [1]; in test [2]; at Melanocortin receptor 4 [3]; on Melanocortin receptor 3 [5]; at Melanocortin receptor 5 [7]; on Melanocortin receptor 5 [9]) was inactive. The outcome (in test [10]; on Melanocortin receptor 4 [11]) was inactive. The Activity (on Melanocortin receptor 5 [4]; on Melanocortin receptor 4 [6]; on Melanocortin receptor 3 [8]; in [12]) was 0% each time.

Regarding `N=C(N)NCCC[C@@H]1NC(=O)[C@@H](Cc2ccccc2)NC(=O)[C@H](CC2CCCCC2)NC(=O)c2cc([N+](=O)[O-])ccc2SC[C@@H](C(N)=O)NC(=O)[C@H](Cc2c[nH]c3ccccc23)NC1=O`, the result on Melanocortin receptor 4 [3], at Melanocortin receptor 5 [9] and at Melanocortin receptor 4 [11] was inactive. The IC50 is > 1 µM at Melanocortin receptor 3 [17], > 2 µM in [13] and 0.038 µM on Melanocortin receptor 5 [14]. Further, the Activity on Melanocortin receptor 5 [4] was 0%; at Melanocortin receptor 4 [6] it was 0%; on Melanocortin receptor 3 [8], > 100%; in [12] it was 92%. The concentration for a half-maximal effect (EC50) in test [15] is 0.81 µM; at Melanocortin receptor 3 [16], > 4 µM.

With `NC(=O)[C@@H]1CSc2ccc([N+](=O)[O-])cc2C(=O)N[C@@H](Cc2cnc[nH]2)C(=O)N[C@@H](Cc2ccc(N)cc2)C(=O)N[C@@H](CCCN=C(N)N)C(=O)N[C@@H](Cc2c[nH]c3ccccc23)C(=O)N1`, the IC50 is > 1 µM on Melanocortin receptor 3 [17] (hek293) and > 10 µM in test [13] (hek293). In addition, the EC50 in test [15] (hek293) was > 1 µM; at Melanocortin receptor 3 [16] (hek293) it was 0.15 µM.

Consider `NC(=O)[C@@H]1CSc2ccc([N+](=O)[O-])cc2C(=O)N[C@@H](Cc2cnc[nH]2)C(=O)N[C@H](Cc2ccccc2)C(=O)N[C@@H](CCCN=C(N)N)C(=O)N[C@H](Cc2ccc3ccccc3c2)C(=O)N1`, for which the IC50 at Melanocortin receptor 3 [17] is > 8 µM. For the same compound, on Melanocortin receptor 3 [16], the EC50 stood at 0.33 µM.
